Source: ChEMBL document CHEMBL1154682, “Discovery of novel benzoxazinones as potent and orally active long chain fatty acid elongase 6 inhibitors” (J Med Chem, 2009)

What was measured:
[1] = biological target: T1, Very long chain fatty acid elongase 6 (Homo sapiens, UniProt Q9H5J4); test: Inhibition of human ELOVL6 expressed in Pichia pastoris using palmitoyl-CoA by long chain fatty acyl-CoA elongation assay
T1 sequence (Q9H5J4 whole entry): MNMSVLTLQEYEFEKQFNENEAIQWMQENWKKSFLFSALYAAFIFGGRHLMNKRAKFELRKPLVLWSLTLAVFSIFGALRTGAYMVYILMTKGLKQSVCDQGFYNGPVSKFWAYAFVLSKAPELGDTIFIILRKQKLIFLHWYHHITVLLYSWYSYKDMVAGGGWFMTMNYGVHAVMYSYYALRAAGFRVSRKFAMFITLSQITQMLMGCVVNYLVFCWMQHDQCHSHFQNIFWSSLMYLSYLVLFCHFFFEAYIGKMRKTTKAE
In short: (§1)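 Microsomes (3 μg) from Pichia pastoris SMD1168 expressing FLAG-tagged human or mouse ELOVL6 were incubated 1 h at 37 °C in 100 mM potassium phosphate pH 6.5 with 40 μM palmitoyl-CoA, 20 μM malonyl-CoA plus [14C]-malonyl-CoA, 500 μM NADPH, 200 μM BSA and 1 μM rotenone. DMSO was 1.0% final. After HCl hydrolysis, filter-retained 14C was counted. IC50 came from nonlinear regression on % of control.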

[2] = Unbound fraction in C57BL/6N mouse plasma; type: ADME, cell-free
In short: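 Equilibrium dialysis was run with C57BL/6N mouse plasma adjusted to pH 7.4 and spiked with 1 μM compound, dialysed against PBS for 6 h at 37 °C. Both sides were analysed by LC-MS/MS. Unbound fraction = Cf/Cp × 100. Mean of n = 3.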

[3] = biological target: T2, Very long chain fatty acid elongase 6 (Mus musculus, UniProt Q920L5); test: Inhibition of ELOVL6 in mouse H2.35 cells assessed as elongation index; type: cell-based
T2 sequence (Q920L5 whole entry): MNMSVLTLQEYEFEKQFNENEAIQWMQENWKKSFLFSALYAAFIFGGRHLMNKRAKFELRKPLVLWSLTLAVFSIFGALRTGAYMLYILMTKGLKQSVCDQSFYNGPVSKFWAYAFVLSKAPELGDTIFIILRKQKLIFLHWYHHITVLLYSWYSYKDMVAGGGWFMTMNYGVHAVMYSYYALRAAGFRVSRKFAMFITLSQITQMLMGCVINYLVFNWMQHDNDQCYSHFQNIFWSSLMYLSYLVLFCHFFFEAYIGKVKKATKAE
In short: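 Subconfluent mouse hepatoma H2.35 cells were kept at 33 °C in DMEM with 200 nM dexamethasone and 4% FBS. Lipids were hydrolysed in NaOH at 70 °C, and fatty acids extracted and quantified by radio-HPLC. Elongation index = (C18:0 + C18:1) / (C16:0 + C16:1).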

[4] = biological target: T2, Very long chain fatty acid elongase 6; test: Inhibition of mouse ELOVL6 expressed in Pichia pastoris using palmitoyl-CoA by long chain fatty acyl-CoA elongation assay; in short: as §1

| Structure (SMILES) | IC50 [1] | fraction unbound [2] | IC50 [3] | IC50 [4] |
| --- | --- | --- | --- | --- |
| O=C(Nc1ccc(F)cc1)OCC1(C(F)(F)F)OC(=O)Nc2ccc(Cl)cc21 (centres undefined) | 142 nM | – | – | – |
| O=C(NCC1(C(F)(F)F)OC(=O)Nc2ccc(Cl)cc21)Nc1ccc(F)cc1 (single isomer, unassigned; (-)) | – | 0.005 | 377 nM | 31 nM |
| O=C1Nc2ccc(-n3cccn3)cc2C(CNC(=O)c2ccc(F)cc2)(C(F)(F)F)O1 (single isomer, unassigned; (+)) | – | – | 58 nM | 29 nM |
| CC(C)C1(COC(=O)Nc2ccc(F)cc2)OC(=O)Nc2ccc(Cl)cc21 (centres undefined) | 5030 nM | – | – | – |

Continued, values first:

| IC50 [1] | fraction unbound [2] | IC50 [3] | IC50 [4] | Structure (SMILES) |
| --- | --- | --- | --- | --- |
| 1360 nM | – | – | – | CC1(COC(=O)Nc2ccc(F)cc2)OC(=O)Nc2ccc(Cl)cc21 (centres undefined) |
| 1410 nM | – | – | – | O=C(Nc1ccc(F)cc1)OCC1(C2CC2)OC(=O)Nc2ccc(Cl)cc21 (centres undefined) |
